Screens deposited in PubChem by several laboratories.
PREPL inh: inhibitors of human prolyl oligopeptidase-like enzyme PREPL | inhibition, % at 5.96 µM | AID 2751 | Q4J6C6 | 320,000 compounds, 0.68% hits | recombinant PREPL, fluorescence polarization activity-based probe; in the data active means inhibition above about 43%;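 further: 0% = enzyme with DMSO and 100% = wells lacking enzyme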
Target sequence (Q4J6C6 whole entry, looked up): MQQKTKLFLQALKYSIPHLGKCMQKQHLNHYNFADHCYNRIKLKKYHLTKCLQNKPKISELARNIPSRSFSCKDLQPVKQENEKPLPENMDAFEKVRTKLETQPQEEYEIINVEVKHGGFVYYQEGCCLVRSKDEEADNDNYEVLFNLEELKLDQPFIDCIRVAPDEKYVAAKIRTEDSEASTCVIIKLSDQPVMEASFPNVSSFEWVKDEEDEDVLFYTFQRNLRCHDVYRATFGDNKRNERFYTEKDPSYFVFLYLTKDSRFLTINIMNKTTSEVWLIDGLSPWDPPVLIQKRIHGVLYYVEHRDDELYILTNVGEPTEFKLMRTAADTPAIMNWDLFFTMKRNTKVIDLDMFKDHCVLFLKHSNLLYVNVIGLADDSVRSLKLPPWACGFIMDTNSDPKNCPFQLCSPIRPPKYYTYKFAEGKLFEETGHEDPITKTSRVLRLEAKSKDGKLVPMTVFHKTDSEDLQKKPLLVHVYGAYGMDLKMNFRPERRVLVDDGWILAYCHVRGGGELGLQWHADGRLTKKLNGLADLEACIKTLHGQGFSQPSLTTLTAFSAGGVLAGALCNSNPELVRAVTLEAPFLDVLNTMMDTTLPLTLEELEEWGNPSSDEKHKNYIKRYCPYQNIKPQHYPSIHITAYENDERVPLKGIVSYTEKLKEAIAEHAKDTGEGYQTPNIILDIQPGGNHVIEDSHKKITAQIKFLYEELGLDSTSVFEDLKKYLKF
Beta apoptosis: blocks beta cell apoptosis. INS-1E cytokine-induced death, ATP luminescence, 48 h; percent of positive-control rescue, neutral wells zero. protection from apoptosis, % (test concentration not listed). 300,000 compounds, 0.8% hits. AID 435005;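 active means Every replicate reaches about 75%, or at least half do and their mean reaches it too, limit read from the data; inconclusive means At least half of replicates reach the limit but their mean does not; inactive means Under half of replicates reach the limit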;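 further: 0% = cytokine-treated negative control wells and 100% = positive control rescue; higher means more ATP so stronger rescue from cytokine killing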
GRIN3A LBD mod: modulators (binders) of human NR3A ligand-binding domain; NR3A LBD differential scanning fluorimetry, Tm shift; 0% = protein alone, 100% = glycine-bound protein; Tm shift relative to glycine control, % at 25 µM; 340,000 compounds, 2.5% hits;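 active means melting temperature shift of at least 10% of the positive control shift, at one fixed dose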
T cruzi inh: blocks replication of Trypanosoma cruzi; 300,000 compounds, 1.4% hits; AID 1885; T. cruzi beta-gal in NIH3T3, luminescence, 90 h; inhibition, % (concentration not given with the values);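 active means mean inhibition across valid replicates above about 55%, limit read from the data; inconclusive means mean below that limit but half or more replicates reach it; inactive means mean below it, under half of replicates reach it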;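 further: signal also drops with host cell toxicity which is not excluded here; 0% = plate median of DMSO wells and 100% = zero luminescence signal; higher percent means less beta-gal luminescence so fewer parasites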
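Assay system: NIH/3T3 fibroblasts plus reporter T. cruzi. Amount: NIH/3T3 cells, 5,000 per well. Buffer or medium: DMEM, 2% fetal bovine serum. Doses: compound pinned at 50 nL/well, DMSO. Schedule: ≥90 h infection period, 3 h prior cell attachment. Signal: luminescent β-galactosidase signal after 60 min lysis. Read-out: parasite load inhibition, %.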
CHOP inh: blocks CHOP induction under ER stress; CHO-K1 CHOP-promoter luciferase, tunicamycin-induced, 15-18 h; inhibition, % at 10 µM; 220,000 compounds, 3.8% hits; AID 2732;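 active means compounds that reduced the stress-induced luciferase reporter signal by more than about 70% of percent inhibition, limit read from the data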;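 further: 0% = tunicamycin plus vehicle and 100% = wells without tunicamycin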
CSC inhib: cancer stem cell inhibition. cancer stem cell-like cells viability, luminescence. inhibition, % at 7.5 µM. 300,000 compounds, 1.1% hits. AID 2717; in the data active means inhibition above about 75%; inconclusive means no clear call, values can overlap the other calls; tested in HMLE shEcad cells
CHOP inh conf: confirmation of CHOP induction inhibitors. shares compounds with CHOP inh. CHO-CHOP promoter luciferase reporter, tunicamycin-induced, luminescence. inhibition, % at 10 µM. 2,100 compounds, 45% hits;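 active means mean of three repeat readings of reporter signal inhibition above a set limit, cut at about 70% in these data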;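 further: 0% = tunicamycin plus vehicle and 100% = wells lacking tunicamycin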
* = called active by the depositor; ? = inconclusive; / = no result shown. A selection: hits, their analogues and other compounds. The true share with any hit is near 6.7%.

SMILES | PREPL inh | Beta apoptosis | GRIN3A LBD mod | T cruzi inh | CHOP inh | CSC inhib | CHOP inh conf
CN(C)NC(=S)Nc1cccc(C(F)(F)F)c1 | -2 | -3 | 0 | -27 | 20 | -9 | /
CCCc1cc(=O)[nH]c(Nc2ccc(N3CCCCC3)cc2)n1 | 3 | 15 | -1 | 6 | 107* | 0 | 94*
CC(NC(=O)/C(C#N)=C/c1ccc(Cl)c([N+](=O)[O-])c1)c1ccccc1 (centres undefined) | 1 | 0 | -7 | 32 | 105* | 11 | 94*
Cc1cc(C)c2c(CC(=O)Nc3ccc(Cl)cn3)coc2c1 | 6 | -14 | -10 | 17 | 97* | 48 | 12
COc1ccc(C)cc1S(=O)(=O)N(CC(=O)Nc1cccc([N+](=O)[O-])c1)c1ccccc1 | 14 | 13 | 4 | 12 | 1 | -5 | /
COC(=O)c1cccc(NC(=O)CN2CCc3ccccc3C2)c1 | -19 | -4 | 1 | 0 | / | -20 | /
Clc1cccc(NCc2nnc(SCc3ccccc3Cl)o2)c1 | -14 | -4 | -5 | -9 | 68 | 7 | /
CCC(C)c1ccc(O)c(NC(=O)c2cncc(Br)c2)c1 (centres undefined) | 1 | 2 | -25 | 2 | 111* | 15 | 82*
NC(=NCCc1c[nH]c2ccccc12)NS(=O)(=O)c1ccc(F)cc1 | -1 | -17 | -2 | -12 | 21 | 0 | /
CCOc1cc(/C=N/NC(=O)c2ccncc2)ccc1OC(=O)c1ccccc1 | 24 | -9 | 2 | -4 | / | -15 | /
C=CCn1c(O)c(C2=c3ccccc3=NC2=O)sc1=Nc1ccc(O)cc1 | 11 | 0 | -1 | 48 | 104* | 95* | 38
CCCCc1cc(=O)oc2cc(OCC(=O)NCc3ccccn3)ccc12 | -5 | 3 | -2 | 10 | / | 2 | /
COC(=O)c1c(NC(=O)C2(C)Cc3ccccc3C(=O)O2)sc2c1CCCC2 (centres undefined) | 2 | -6 | -2 | 22 | 25 | 21 | /
COc1ccc2nc(N3C(=O)CNC3=S)sc2c1 | -4 | / | 2 | -30 | -51 | -11 | /
Cc1ccc2c(c1)[C@@H]1[C@H](CO2)[C@H](c2ccccc2)[C@]2(C)C(=O)N[C@H](C)C(=O)N12 | 0 | -2 | 2 | / | / | -9 | /
CC(C)CC(C(=O)O)N(Cc1ccccc1)Cc1ccccc1 (centres undefined) | 5 | -2 | -2 | -5 | 8 | 5 | /
CC(=O)Oc1cc2oc(=O)c3c(c2cc1Cl)CCC3 | 13 | / | 2 | 21 | 99* | / | 6
CNc1ccc(Br)cc(C(=O)/C=C/c2cccc(Cl)c2Cl)c1=O | / | / | 5 | / | 101* | / | -100
CCCCCCn1c(=O)c(C(=O)N/N=C/c2cccc(F)c2)c(O)c2ccccc21 | 10 | -6 | -1 | -2 | 105* | 5 | 100*
O=C(NCCc1ccccc1)C1CCC(CNc2nc(=S)[nH]c3ccccc23)CC1 (centres undefined) | 8 | 6 | 0 | 11 | 104* | 45 | -70
CC1=NOC(=O)/C1=C\c1ccc(-c2ccccc2Br)o1 | / | / | 8 | 21 | -17 | / | /
Cc1cccc(C)c1NC(=O)COC(=O)[C@@H]1CCCN1C(=O)c1cccs1 | -3 | -7 | 5 | / | / | -10 | /
O=C1N=C2N(CCN3CCCCC3)c3ccccc3N2/C1=C\c1ccc([N+](=O)[O-])o1 | / | / | / | / | 107* | / | -27
COc1ccc(/C=N/NC(=O)COc2ccccc2-c2ccccc2)cc1 | -13 | 32 | -12 | -15 | 106* | -12 | 11
O=C(NC(C(=O)N/N=C/c1cc([N+](=O)[O-])ccc1O)c1n[nH]c(=O)c2ccccc12)c1ccccc1 (centres undefined) | 17 | 0 | 7 | -13 | / | / | /
SMILES | PREPL inh | Beta apoptosis | GRIN3A LBD mod | T cruzi inh | CHOP inh | CSC inhib | CHOP inh conf
Cc1cccc(Nc2nc(N)c([N+](=O)[O-])c(NCc3ccccc3)n2)c1 | -14 | / | 1 | 10 | 102* | 61 | 25
CC(C)Oc1cc(NC(=O)CS(=O)CC(=O)Nc2cccc(C(F)(F)F)c2)c(Cl)cc1Cl (centres undefined) | 4 | -2 | 26* | 1 | 107* | 54 | 120*
CCCCONc1ncnc2nonc12 | -6 | 0 | -2 | -22 | 10 | 0 | /
C/C(=N\NC(=O)C(c1ccccc1)c1ccccc1)c1ccc(O)cc1 | 9 | -6 | 0 | 2 | / | -11 | /
CN(C)S(=O)(=O)c1ccc(SCC(=O)Nc2cccc(S(=O)(=O)N3CCCC3)c2)nc1 | / | / | -3 | / | / | / | /
C=C(C)COc1ccc(-c2[nH]ncc2Oc2ccccc2OCC)c(O)c1 | 2 | 39 | 11* | / | 107* | ? | 107*
O=C1NC(=S)S/C1=C\C=C\c1ccc([N+](=O)[O-])o1 | / | / | 4 | / | 105* | / | 117*
Fc1ccc(CSc2ccc(-c3cccs3)nn2)cc1 | 6 | -4 | 1 | -2 | -19 | 11 | /
Cc1ccc(N2CC(C(=O)N3CCC(C(=O)Nc4nnc(C(C)(C)C)s4)CC3)CC2=O)cc1 (centres undefined) | 5 | 0 | -1 | 3 | / | / | /
CCN(CC)C(=S)Sc1c(-c2ccccc2)c2cc(Cl)ccc2[nH]c1=O | 6 | 6 | -6 | 35 | 97* | -4 | 48
Cc1nn(-c2ccc(C(F)(F)F)cn2)c(C)c1Oc1ccccc1O | -8 | -7 | -7 | -3 | 100* | -10 | 102*
CC(C)Oc1ccc(/C(O)=C2/C(=O)C(=O)N(CCN3CCNCC3)C2c2cccc([N+](=O)[O-])c2)cc1 (centres undefined) | 2 | 4 | -2 | -20 | / | 3 | /
Cc1cc(C(=O)N/N=C/c2ccc(-c3cccc(Cl)c3Cl)o2)n[nH]1 | 5 | / | 13* | 20 | 101* | -13 | 73*
COc1cc(/C=N/NC(=O)NC23CC4CC(CC(C4)C2)C3)ccc1OCC(N)=O | 3 | -8 | -2 | -14 | / | -3 | /
COc1ccccc1NS(=O)(=O)c1cccc(NC(=O)Nc2cccc(Cl)c2)c1 | -9 | 21 | 23* | 62* | 101* | -15 | 51
Cc1[nH]c2ccc(C(=O)Nc3ccncc3)cc2c1C | -4 | 3 | 9 | -2 | / | 7 | /
CCCOc1ccc(-c2nc(C#N)c(NCCCn3ccnc3)o2)cc1 | 22 | 10 | 3 | 43 | 20 | 45 | /
CCOC(=O)c1c(C(C)(C)C)oc2ccc(O)cc12 | 7 | 5 | -8 | / | 104* | 43 | 106*
COc1ccc(C(=O)Nc2nc3ccccc3s2)c(OC)c1 | -10 | 45 | 0 | 26 | / | 68 | /
